The values below come from ChEMBL document CHEMBL1139403, “Syntheses and anti-depressant activity of 5-amino-1, 3, 4-thiadiazole-2-thiol imines and thiobenzyl derivatives” (2008).

The subject of assay [1] is Mus musculus. Put plainly: Antidepressant activity in albino mouse assessed as decrease in immobility time at 10 mg/kg, ip after 60 mins by forced-swimming test relative to untreated control. It is filed as functional. More on the design: scale not given: the % may be the effect or the level left. To be noted: route intraperitoneal. In short, it runs like this:
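Albino mice given 10 mg/kg ip; forced swim in a vertical Plexiglas cylinder of water at 25 °C for 15 min, immobility plateauing after 5–6 min; % immobility calculated; mice dried in a heated enclosure (32 °C) afterwards.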

The subject of assay [2] is Mus musculus. Description: Neurotoxicity in albino mouse assessed as animal in lateral position at 10 mg/kg, ip administered 1 hr prior to ethanol challenge measured after 30 mins. The assay is classed as functional. As to conditions: route intraperitoneal.

With `COc1ccc(/C=C/C(=N\c2nnc(SCc3ccc(Cl)cc3)s2)c2ccc(Cl)cc2)cc1`, the Activity in the assay with Mus musculus [1] is given as 84.23%; in the assay with Mus musculus [2], <50%.
The corresponding values for `CN(C)CCCN1c2ccccc2CCc2ccccc21` [IMIPRAMINE] are 82% and <50%.
In the case of `Clc1ccc(/C=C/C(=N\c2nnc(SCc3ccccc3)s2)c2ccc(Cl)cc2)cc1`, in the assay on Mus musculus [2], the Activity was <50%.
As to `COc1ccc(/C=C/C(=N\c2nnc(SCc3ccccc3)s2)c2ccc(Cl)cc2)cc1`, the Activity is reported as 77.99% in the assay with Mus musculus [1] and <50% in the assay with Mus musculus [2].
Regarding `Clc1ccc(/C=C/C(=N\c2nnc(SCc3ccc(Cl)cc3)s2)c2ccc(Cl)cc2)cc1`, the Activity in the assay with Mus musculus [1] is reported as 87.57%; in the assay with Mus musculus [2], <50%.
